ChEMBL document CHEMBL1154794, “Asterolaurins A-F, xenicane diterpenoids from the Taiwanese soft coral Asterospicularia laurae” (J Nat Prod, 2009)
pIC50: −log10 of the molar value.

Experiments:
[1] = Antiinflammatory activity in human neutrophils assessed as inhibition of fMLP/cytochalasin B-induced superoxide anion generation at 10 ug/ml after 5 mins by spectrophotometry; type: functional; details: Neutrophil
In short: (§1)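 Neutrophils isolated by dextran sedimentation and Ficoll centrifugation. Cells supplemented with ferricytochrome c (0.5 mg/mL) and Ca2+ (1 mM), equilibrated 2 min at 37 °C, then given compound for 5 min. CB (1 µg/mL) added 3 min before FMLP (100 nM) activation for 10 min. Superoxide dismutase-inhibitable ferricytochrome c reduction followed continuously at 550 nm with stirring.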

HepG2 = assay: Cytotoxicity against human HepG2 cells by MTT assay; type: functional, cell-based
In short: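 Human liver carcinoma HepG2 cells, viability read by MTT assay. Camptothecin served as positive control.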

[2] = Antiinflammatory activity in human neutrophils assessed as inhibition of fMLP/cytochalasin B-induced elastase release at 10 ug/ml after 5 mins; type: functional; details: Neutrophil
In short: (§2)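 Neutrophils (6 × 10^5/mL) given MeO-Suc-Ala-Ala-Pro-Val-p-nitroanilide (100 µM) as substrate, equilibrated 2 min at 37 °C, then exposed to compound for 5 min. Stimulated with FMLP (100 nM)/CB (0.5 µg/mL). Absorbance at 405 nm followed continuously. Initial rate of elastase release expressed as percentage of the FMLP/CB-activated DMSO control. Genistein served as positive control.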

[3] = Antiinflammatory activity in human neutrophils assessed as inhibition of fMLP/cytochalasin B-induced superoxide anion generation after 5 mins by spectrophotometry; type: functional, cell-based; details: Neutrophil; in short: as §1
[4] = Antiinflammatory activity in human neutrophils assessed as inhibition of fMLP/cytochalasin B-induced elastase release after 5 mins; type: functional, cell-based; details: Neutrophil; in short: as §2

pIC50 [3] | pIC50 [4] | SMILES | inhibition at 10 µg/mL [1] [%] | pIC50 (HepG2) | inhibition at 10 µg/mL [2] [%]
– | – | C=C1C[C@@H](OC(C)=O)/C=C(\COC(C)=O)CC[C@@H]2/C(=C\[C@H](O)C=C(C)C)C(=O)OC[C@@H]12 [ASTEROLAURIN E] | 24 | < 4.40 | 36
– | – | C=C1C[C@@H](O)[C@@H](O)/C(C)=C\C[C@@H]2C([C@@H](OC(C)=O)[C@H](C=C(C)C)OC(C)=O)=CO[C@H](OC(C)=O)[C@@H]12 [ASTEROLAURIN B] | 31 | < 4.40 | 30
– | – | C=C1C[C@@H](O)[C@@H](O)C(=C)CC[C@@H]2C([C@@H](OC(C)=O)[C@H](C=C(C)C)OC(C)=O)=CO[C@H](OC(C)=O)[C@@H]12 [ASTEROLAURIN C] | 22 | < 4.40 | 39
– | – | C=C1C[C@@H](OC(C)=O)/C=C(\C)CC[C@@H]2/C(=C\[C@H](O)C=C(C)C)C(=O)OC[C@@H]12 | 9 | < 4.40 | 13
– | – | O=c1c(-c2ccc(O)cc2)coc2cc(O)cc(O)c12 [GENISTEIN] | 65 | – | 52
4.63 | 4.73 | C=C1C[C@@H](OC(C)=O)/C=C(\C)CC[C@@H]2/C(=C\C=C\C(C)(C)O)CO[C@H](O)[C@@H]12 [ASTEROLAURIN D] | 56 | < 4.40 | 68
– | 4.40 | C=C1C[C@@H](O)[C@@H]2O[C@@]2(C)CC[C@@H]2C([C@@H](OC(C)=O)[C@H](C=C(C)C)OC(C)=O)=CO[C@H](OC(C)=O)[C@@H]12 [ASTEROLAURIN A] | – | 5.05 | –
